Data set [1] can be described thus: Inhibition of beta-haematin formation after 5 to 6 hrs by UV-vis spectamax plate reader analysis. The data set is classed as functional. Put shortly:
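Detergent-mediated assay: compounds from DMSO stocks (20, 2, 0.4 mM) in duplicate, 0–1000 µM final. Added water and NP-40, then haematin at 100 µM final in 0.5 M acetate buffer pH 4.8. Incubated at 37 °C for 5–6 h. Pyridine added to 5% v/v final in HEPES pH 7.4 with acetone. Haem–pyridine absorbance read (405 nm). IC50 from sigmoidal fits.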

In data set [2] the test system is Plasmodium falciparum. In words: Resistance index, ratio of IC50 for chloroquine-resistant erythrocytic stage of Plasmodium falciparum K1 to IC50 for chloroquine-sensitive erythrocytic stage of Plasmodium falciparum NF54. In kind it is functional.
Data set [3] is described as follows: Selectivity index, ratio of IC50 for rat L6 cells to IC50 for chloroquine-resistant erythrocytic stage of Plasmodium falciparum K1. Conditions: read-out: Ratio IC50. The data set is classed as toxicity, cell-based. An outline of the steps:
(§1)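 IC50 in rat L6 skeletal myoblasts divided by the antiplasmodial IC50 for the named strain. L6 cells were seeded at 4000 per well in RPMI 1640 with L-glutamine and 10% FBS and exposed to eleven 3-fold dilutions from 100 to 0.002 µg/mL for 70 h. Alamar Blue was then added for 2 h and fluorescence read at ex 536 / em 588 nm. IC50 by linear regression of the sigmoidal curves.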

The test system of data set [4] is Plasmodium falciparum. In words: Antimalarial activity against chloroquine-resistant erythrocytic stage of Plasmodium falciparum K1 infected in human red blood cells assessed as growth inhibition after 48 hrs by [3H]-hypoxanthine incorporation assay. In kind it is functional, organism-based. An outline of the steps:
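Erythrocytic P. falciparum in RPMI 1640 without hypoxanthine, with HEPES, NaHCO3, neomycin, Albumax, and human A+ red cells at 2.5% haematocrit and 0.3% parasitaemia. Compounds from a 10 mg/mL DMSO stock, eleven 3-fold dilutions from 100 to 0.002 µg/mL. Incubated 48 h at 37 °C (4% CO2, 3% O2), then 3H-hypoxanthine added for 24 h more. Cells harvested and counted by scintillation. IC50 by linear regression of the sigmoidal curves, mean of two independent assays.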

Data set [5] in a line: Selectivity index, ratio of IC50 for rat L6 cells to IC50 for chloroquine-sensitive erythrocytic stage of Plasmodium falciparum NF54. In kind it is toxicity, cell-based. Conditions: read-out: Ratio IC50. Put shortly: as §1
A further data set relates to L6. In words: Cytotoxicity against rat L6 cells assessed as growth inhibition after 70 hrs by Alamar blue staining-based inverted microscopic analysis. In kind it is cell-based. Conditions: L6, 70 h. Put shortly: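 L6 rat skeletal myoblasts, 4000 cells/well in RPMI 1640 with 1% L-glutamine (200 mM) and 10% FBS. Eleven 3-fold dilutions spanning 100 to 0.002 µg/mL. After 70 h, Alamar Blue added for 2 h more. Fluorescence read at ex 536/em 588 nm. IC50 from sigmoidal dose–inhibition curves by linear regression.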

Data set [6] deals with Plasmodium falciparum. In words: Antimalarial activity against chloroquine-sensitive erythrocytic stage of Plasmodium falciparum NF54 infected in human red blood cells assessed as growth inhibition after 72 hrs by [3H]-hypoxanthine incorporation assay.
A short description of data set [7]: Solubility of the compound in water. In kind it is physicochemical. Conditions: buffer.

The source of these data is ChEMBL document CHEMBL2390835, “Synthesis and antimalarial testing of neocryptolepine analogues: addition of ester function in SAR study of 2,11-disubstituted indolo[2,3-b]quinolines” (Eur J Med Chem, 2013).

SMILES strings stand for the structures.

For orientation: IC50 means the concentration that inhibits the measured activity by half. For the compound `COC(=O)c1ccc2nc3n(C)c4ccccc4c(NCCCNC(=S)Nc4ccccc4)c-3c2c1`, the IC50 was 10.8 µM in data set [1], 0.0644 µM in the data set with Plasmodium falciparum [4], 2.82 µM in the data set on L6 and 0.00603 µM in the data set with Plasmodium falciparum [6]. Also, in the data set with Plasmodium falciparum [2], the “Ratio IC50” value is 10.7. In addition, the selectivity ratio stood at 43.8 in data set [3] and 467 in data set [5].

For `COC(=O)c1ccc2nc3n(C)c4ccccc4c(N4CCCN(C)CC4)c-3c2c1`, the IC50 came to 106 µM in data set [1], 6.19 µM with L6 and 0.75 µM in the data set on Plasmodium falciparum [6]. Moreover, in data set [5], the selectivity ratio was found to be 8.25.

Regarding `COC(=O)c1ccc2nc3n(C)c4ccc(Br)cc4c(NCCCN)c-3c2c1`, the IC50 in data set [1] worked out at 11.5 µM; in the data set with L6, 0.819 µM; with Plasmodium falciparum [6], 0.00227 µM. Besides, the selectivity ratio in data set [5] stood at 361.

With `COC(=O)c1ccc2nc3n(C)c4ccccc4c(N4CCOCC4)c-3c2c1`, the IC50 in data set [1] was determined as 55.5 µM; in the data set with L6, 3.81 µM; in the data set with Plasmodium falciparum [6], 1.77 µM. Also, in data set [5], the selectivity ratio was determined as 2.15.

In data set [1], `CCN(CC)CCCC(C)Nc1ccnc2cc(Cl)ccc12` (centres undefined) [CHLOROQUINE] came in with an IC50 of 18.4 µM.

For the compound `CN(C)CCCNc1c2c3cc(C(=O)O)ccc3nc-2n(C)c2ccccc12`, the solubility entry in data set [7] is on record as “soluble”. Besides, in data set [5], the selectivity ratio is 30.6. Further, the IC50 with L6 came to 66.2 µM; in the data set on Plasmodium falciparum [6] it was 2.16 µM.

For the compound `COC(=O)c1ccc2nc3n(C)c4ccccc4c(NCCCCN)c-3c2c1`, the selectivity ratio in data set [5] came out at 7.81. The IC50 turned out to be 0.436 µM in the data set with L6 and 0.0558 µM with Plasmodium falciparum [6].

Take `Cn1c2nc3ccccc3c-2cc2ccccc21` [NEOCRYPTOLEPINE]: the “Ratio IC50” value in the data set with Plasmodium falciparum [2] was determined as 1.07. In addition, the values for the selectivity ratio in data set [3] and in data set [5] were 1.88 and 2, respectively.

Consider `COC(=O)c1ccc2nc3n(C)c4ccccc4c(NCCCN(C)C)c-3c2c1`, for which the IC50 is 62.5 µM in data set [1], 0.268 µM in the data set with L6 and 0.0333 µM with Plasmodium falciparum [6]. The selectivity ratio in data set [5] came out at 8.05.

Regarding `Cn1c2nc3ccccc3c-2c(NCCCN)c2ccccc21`, the selectivity ratio in data set [5] amounted to 3.5.

Take `COC(=O)c1ccc2nc3n(C)c4ccc(Br)cc4c(NCCCNC(=O)Nc4ccccc4)c-3c2c1`: the results for the IC50 (in data set [1]; in the data set on L6; in the data set with Plasmodium falciparum [6]) were 16 µM, 6.74 µM and 0.00805 µM, respectively. In addition, in data set [5], the selectivity ratio was 837.

For `COC(=O)c1ccc2nc3n(C)c4ccccc4c(NCCCNC(=O)Nc4ccccc4)c-3c2c1`, the IC50 in data set [1] turned out to be 12.8 µM; in the data set with Plasmodium falciparum [4] it was 0.0684 µM; in the data set on L6, 2.58 µM; with Plasmodium falciparum [6], 0.0145 µM. For the same compound, in the data set on Plasmodium falciparum [2], the “Ratio IC50” value is on record as 4.71. The selectivity ratio in data set [3] came to 37.7; in data set [5], 178.

As for `COC(=O)c1ccc2nc3n(C)c4ccc(Cl)cc4c(NCCCNC(=O)Nc4ccccc4)c-3c2c1`, the IC50 in data set [1] is 14.9 µM; with Plasmodium falciparum [4], 0.0233 µM; in the data set on L6 it was 3.34 µM; in the data set on Plasmodium falciparum [6], 0.0136 µM. Moreover, the “Ratio IC50” value in the data set on Plasmodium falciparum [2] turned out to be 1.71. For the same compound, the selectivity ratio was 143 in data set [3] and 246 in data set [5].

For the compound `COC(=O)c1ccc2nc3n(C)c4ccccc4c(NCCCO)c-3c2c1`, the IC50 in data set [1] worked out at 123 µM; with L6, 0.639 µM; in the data set with Plasmodium falciparum [6], 0.278 µM.

For `COC(=O)c1ccc2c(c1)c(NCCCNC(=O)Nc1ccccc1)c1c3cc(Br)ccc3nc-1n2C`, the IC50 in data set [1] was found to be 10.1 µM; with Plasmodium falciparum [4], 0.0197 µM; with L6 it was 1.12 µM; in the data set with Plasmodium falciparum [6], 0.00715 µM. Besides, the “Ratio IC50” value with Plasmodium falciparum [2] is given as 2.75. For the same compound, the selectivity ratio in data set [3] is 56.9; in data set [5], 157.

Regarding `Cn1c2nc3ccc(Br)cc3c-2c(NCCCNC(=O)Nc2ccccc2)c2cc(Cl)ccc21`, the IC50 in data set [1] is 17.8 µM; with Plasmodium falciparum [4], 0.0168 µM; with L6, 0.408 µM; in the data set on Plasmodium falciparum [6], 0.00559 µM. Moreover, in the data set with Plasmodium falciparum [2], the “Ratio IC50” value is on record as 3. For the same compound, the selectivity ratio in data set [3] was found to be 24.3; in data set [5], 73.

As for `COC(=O)c1ccc2nc3n(C)c4ccc(C(=O)OC)cc4c(NCCCNC(=O)Nc4ccccc4)c-3c2c1`, the IC50 in data set [1] was 4.6 µM; with Plasmodium falciparum [4] it was 0.0408 µM; in the data set on L6 it was 26.5 µM; with Plasmodium falciparum [6] it was 0.0167 µM. Besides, in the data set with Plasmodium falciparum [2], the “Ratio IC50” value was determined as 2.44. Further, the selectivity ratio in data set [3] is 650; in data set [5], 1590.

In the case of `COC(=O)c1ccc2c(c1)c(NCCCNC(=S)Nc1ccccc1)c1c3ccccc3nc-1n2C`, the IC50 was 15.7 µM in data set [1], 0.0161 µM with Plasmodium falciparum [4], 0.581 µM in the data set with L6 and 0.00181 µM in the data set on Plasmodium falciparum [6]. For the same compound, the “Ratio IC50” value in the data set on Plasmodium falciparum [2] was 8.89. For the same compound, the selectivity ratio in data set [3] came to 36.1; in data set [5] it was 321.

As to `Cn1c2nc3ccc(Br)cc3c-2c(NCCCN)c2cc(Cl)ccc21`, the IC50 in data set [1] was 30.1 µM; in the data set on Plasmodium falciparum [4] it was 0.0192 µM; with L6, 0.401 µM; in the data set with Plasmodium falciparum [6], 0.00216 µM. Also, the “Ratio IC50” value in the data set on Plasmodium falciparum [2] is on record as 8.89. For the same compound, the figures for the selectivity ratio in data set [3] and in data set [5] were 20.9 and 186, respectively.

Take `COC(=O)c1ccc2nc3n(C)c4ccc(Cl)cc4c(NCCCN)c-3c2c1`: the IC50 turned out to be 25.4 µM in data set [1], 0.0202 µM in the data set with Plasmodium falciparum [4], 0.427 µM in the data set with L6 and 0.00757 µM in the data set on Plasmodium falciparum [6]. For the same compound, in the data set on Plasmodium falciparum [2], the “Ratio IC50” value was 2.67. Besides, the selectivity ratio in data set [3] was 21.1; in data set [5], 56.4.

`CN(C)CCNc1c2c3cc(C(=O)O)ccc3nc-2n(C)c2ccccc12`: the solubility result in data set [7] is reported as “soluble”. Further, in data set [5], the selectivity ratio is 7.84. Further, the IC50 in the data set with L6 came out at 20 µM; in the data set on Plasmodium falciparum [6], 2.55 µM.

On to `COC(=O)c1ccc2nc3n(C)c4ccccc4c(NCCN(C)C)c-3c2c1`, for which the IC50 was found to be 51.5 µM in data set [1], 0.315 µM with L6 and 0.0425 µM in the data set with Plasmodium falciparum [6]. In addition, the selectivity ratio in data set [5] amounted to 7.41.

Take `COC(=O)c1ccc2c(c1)c(NCCCNC(=O)Nc1ccccc1)c1c3ccccc3nc-1n2C`: the IC50 was found to be 23 µM in data set [1], 0.0561 µM in the data set on Plasmodium falciparum [4], 0.754 µM in the data set with L6 and 0.00416 µM with Plasmodium falciparum [6]. Moreover, the “Ratio IC50” value in the data set with Plasmodium falciparum [2] is recorded as 13.5. Moreover, the selectivity ratio turned out to be 13.4 in data set [3] and 181 in data set [5].

Take `COC(=O)c1ccc2nc3n(C)c4ccc(C(=O)OC)cc4c(NCCCNC(=S)Nc4ccccc4)c-3c2c1`: the IC50 in data set [1] stood at 7.5 µM; in the data set on Plasmodium falciparum [4], 0.0504 µM; in the data set with L6, 0.627 µM; in the data set on Plasmodium falciparum [6], 0.0144 µM. Also, the “Ratio IC50” value in the data set with Plasmodium falciparum [2] is reported as 3.5. The selectivity ratio worked out at 12.4 in data set [3] and 43.5 in data set [5].

`COC(=O)c1ccc2c(c1)c(NCCCN)c1c3cc(Br)ccc3nc-1n2C`: the IC50 in data set [1] amounted to 10.2 µM; with Plasmodium falciparum [4], 0.0159 µM; in the data set with L6 it was 1.05 µM; with Plasmodium falciparum [6], 0.00454 µM. Moreover, the “Ratio IC50” value in the data set on Plasmodium falciparum [2] was determined as 3.5. The values for the selectivity ratio in data set [3] and in data set [5] were 66 and 232, respectively.

As to `COC(=O)c1ccc2nc3n(C)c4ccc(C(=O)OC)cc4c(NCCCN)c-3c2c1`, the IC50 in data set [1] is 13 µM; in the data set with Plasmodium falciparum [4], 0.0119 µM; in the data set on L6, 1.39 µM; in the data set with Plasmodium falciparum [6], 0.00952 µM. In the data set with Plasmodium falciparum [2], the “Ratio IC50” value is recorded as 1.25. Besides, the results for the selectivity ratio in data set [3] and in data set [5] were 117 and 146, respectively.
